For test [1], the system named is RAW264.7. Nature of the test: Inhibition of LPS-induced nitric oxide production in mouse RAW264.7 cells assessed as nitrite accumulation after 20 hrs. The class given is functional, cell-based. To be noted: RAW264.7, 20 h. In a few lines: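 RAW 264.7 macrophages grown in DMEM with 10% FBS and penicillin-streptomycin at 37 °C, 5% CO2. Plated at 5 × 10⁵ cells/mL in phenol-red-free 10% FBS-DMEM for 24 h, then PBS-washed, refreshed, and given 1 μg/mL LPS ± samples for 20 h. Nitrite in supernatant measured by Griess reaction at 540 nm against a sodium nitrite standard. Inhibition calculated versus vehicle control; IC50 by nonlinear regression. L-NMMA positive control.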

Test [2] concerns RAW264.7. Nature of the test: Selectivity index, ratio of CC50 for mouse RAW264.7 cells to IC50 for nitric oxide production in mouse RAW264.7 cells. It counts as functional.
The test system of test [3] is RAW264.7. Nature of the test: Cytotoxicity against mouse RAW264.7 cells by MTT assay. It counts as cell-based. In general terms: Tetrazolium dyes change colour on reduction, which living cells bring about.

For orientation: IC50 means the concentration needed to halve the response being measured. Regarding `CC(C)=CCc1c(O)ccc2c1O[C@H](c1ccc(O)cc1O)CC2=O`, the results for the IC50 in the test on RAW264.7 [1] and in the test with RAW264.7 [3] were 12.3 µM and 47.9 µM, respectively. For the same molecule, the “Ratio CC50/IC50” value with RAW264.7 [2] came out at 3.9.

Regarding `CC1(C)C=Cc2c(ccc(C(=O)/C=C/c3ccc(O)cc3O)c2O)O1`, the values for the 50% inhibitory concentration (IC50) with RAW264.7 [1] and with RAW264.7 [3] were 18.8 µM and 59.2 µM, respectively. In addition, the “Ratio CC50/IC50” value in the test on RAW264.7 [2] amounted to 3.1.

`COc1cc2oc3c(c(=O)c2c(O)c1/C=C/C(C)C)C(C=C(C)C)Oc1cc(O)ccc1-3` (stereo not drawn): the figures for the half-inhibitory concentration (IC50) with RAW264.7 [1] and in the test with RAW264.7 [3] were over 60 µM and 46.1 µM, respectively. The “Ratio CC50/IC50” value in the test on RAW264.7 [2] is under 0.8.

Turning to `COc1cc2oc(-c3ccc(O)cc3O)c(CC=C(C)C)c(=O)c2c(O)c1/C=C/C(C)C` [ARTOCARPIN], the concentration for half-maximal inhibition (IC50) came to 18.7 µM with RAW264.7 [1] and 45.3 µM in the test on RAW264.7 [3]. Moreover, in the test with RAW264.7 [2], the “Ratio CC50/IC50” value is given as 2.4.

`CC(C)=CC1Oc2cc(O)ccc2-c2oc3cc4c(c(O)c3c(=O)c21)C=CC(C)(C)O4` (stereo not drawn) [CUDRAFLAVONE A]: the IC50 with RAW264.7 [1] and in the test on RAW264.7 [3] was 42.1 µM in each case. Further, the “Ratio CC50/IC50” value in the test with RAW264.7 [2] was determined as 1.

For the molecule `CC(C)=CCc1c(O)cc2oc(-c3ccc(O)cc3O)c(CC=C(C)C)c(=O)c2c1O` [CUDRAFLAVONE C], the figures for the IC50 with RAW264.7 [1] and in the test on RAW264.7 [3] were 52.3 µM and 59.2 µM, respectively. Moreover, in the test with RAW264.7 [2], the “Ratio CC50/IC50” value is listed as 1.1.

Take `C/C(=C/Cc1c(O)ccc(C(=O)/C=C/c2ccc(O)cc2)c1O)COC(=O)/C=C/c1ccc(O)cc1` [GEMICHALCONE B]: the IC50 was determined as 9.3 µM in the test on RAW264.7 [1] and 35.1 µM in the test with RAW264.7 [3]. Besides, in the test with RAW264.7 [2], the “Ratio CC50/IC50” value is listed as 3.8.

For `COc1cc(/C=C/C(=O)OC/C(C)=C\Cc2c(O)ccc(C(=O)/C=C/c3ccc(O)cc3O)c2O)ccc1O` [GEMICHALCONES C], the half-inhibitory concentration (IC50) turned out to be 23.9 µM with RAW264.7 [1] and 37.6 µM with RAW264.7 [3]. For the same molecule, the “Ratio CC50/IC50” value in the test on RAW264.7 [2] was 1.6.

In the case of `CC(C)=CCc1c(O)ccc(C(=O)/C=C/c2ccc(O)cc2)c1O` [ISOBAVACHALCONE], the IC50 was determined as 6.4 µM with RAW264.7 [1] and 16.4 µM in the test on RAW264.7 [3]. The “Ratio CC50/IC50” value in the test with RAW264.7 [2] is recorded as 2.6.

For `CC(C)=CCc1c(O)ccc(C(=O)/C=C/c2ccc(O)cc2O)c1O` [MORACHALCONE A], the 50% inhibitory concentration (IC50) in the test on RAW264.7 [1] is 16.4 µM; in the test on RAW264.7 [3], 58 µM. The “Ratio CC50/IC50” value in the test on RAW264.7 [2] came to 3.5.

In the case of `CNC(=N)NCCC[C@H](N)C(=O)O` [TILARGININE], the half-inhibitory concentration (IC50) in the test with RAW264.7 [1] was 19.2 µM; with RAW264.7 [3], over 50 µM. In the test with RAW264.7 [2], the “Ratio CC50/IC50” value is reported as over 2.6.
